EBI2 block – EBI2 (human) antagonism | P32249 | EBI2 beta-arrestin recruitment, luminescence, 7a,25-OHC stimulated | inhibition, % at 5 µM | 360,000 tested, 0.81% active; in the data active = inhibition above about 38%;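 note: enzyme fragment complementation signal reports receptor beta-arrestin coupling in cells; 0% = agonist plus DMSO wells and 100% = wells without agonist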
CXCR6 inh – blocks human CXCR6 beta-arrestin recruitment; inhibition, % at 20 µM; O00574; AID 602244; CHO-K1 PathHunter CXCR6 beta-arrestin, luminescence; 360,000 tested, 0.36% active; in the data active = inhibition above about 34%, passing the limit was not always enough;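 note: antagonist mode with CXCL16 agonist at 10 nM final; 0% = 10 nM CXCL16 with DMSO and 100% = unstimulated wells without agonist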
APJ ag – APJ receptor agonism; activation, % at 20 µM; AID 2520; P35414; 330,000 tested, 0.11% active; CHO-K1 APJ PathHunter beta-arrestin, luminescence; 0% DMSO wells, 100% apelin;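 active = activation more than six SD over the plate average, tested at 20 µM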;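 note: 0% = DMSO alone and 100% = apelin-13 at 10 nM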
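Test system – PathHunter CHO-K1 APJ (AGTRL-1) beta-arrestin reporter cells · Input – 1000 cells/well · Compound – single test compound dose, 20 µM final, 1% DMSO · Times – compound stimulation 90 min at 25 °C, detection 60 min · Technique – beta-gal luminescence · Read-out basis – APJ–arrestin association signal · Control set – negative DMSO alone, positive Apelin-13 at 10 nM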
CCR6 antagonist – blocks CCL20-driven beta-arrestin recruitment at human CCR6 | CHO-K1 CCR6 PathHunter beta-arrestin, luminescence, CCL20-stimulated | inhibition, % at 20 µM | 340,000 tested, 0.49% active | AID 493098;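 active = compounds whose inhibition of the agonist-driven luminescence signal at 20 µM reaches about 50%, limit read from the data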;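 note: cells stimulated with CCL20 at 14 nM final; plate controls were DMSO with CCL20 for no effect and DMSO without agonist for full effect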
APJ antagonist – antagonists of human APJ apelin receptor; inhibition, % at 20 µM; 330,000 tested, 0.32% active; CHO-K1 APJ beta-arrestin complementation, luminescence; P35414;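 active = inhibition above about 40% at 20 µM, limit read from the data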;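 note: cells challenged with 10 nM apelin-13 agonist together with compound; plate controls were apelin-13 plus DMSO wells for no effect and DMSO wells lacking apelin-13 for full effect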
Beta2AR agonist – agonists of human beta-2 adrenergic receptor inducing internalization. P07550. Am2.2-beta2AR cells, FAP receptor internalization, flow cytometry. response, % (test concentration not listed). 340,000 tested, 0.43% active;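 active = response above a set limit, near 3 SD of response in nonfluorescent compounds, cut at about 42% in these data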
Target sequence (P07550 whole entry, looked up): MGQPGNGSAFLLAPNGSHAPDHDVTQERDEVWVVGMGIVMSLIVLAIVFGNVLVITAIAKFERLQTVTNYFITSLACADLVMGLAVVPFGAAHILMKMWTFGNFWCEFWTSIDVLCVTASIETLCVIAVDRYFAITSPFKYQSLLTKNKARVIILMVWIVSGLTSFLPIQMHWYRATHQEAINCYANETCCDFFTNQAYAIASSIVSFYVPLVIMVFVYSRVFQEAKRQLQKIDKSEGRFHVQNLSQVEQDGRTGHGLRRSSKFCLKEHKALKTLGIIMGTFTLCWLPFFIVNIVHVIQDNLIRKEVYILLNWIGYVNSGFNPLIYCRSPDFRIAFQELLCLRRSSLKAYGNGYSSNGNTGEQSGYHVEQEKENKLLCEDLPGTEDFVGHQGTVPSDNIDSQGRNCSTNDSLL
Numbers without * were called inactive; · = no result given. Rows were chosen to be rich in hits. Some 1.8% of all compounds tested hit in one or more screens of this group.

SMILES	EBI2 block	CXCR6 inh	APJ ag	CCR6 antagonist	APJ antagonist	Beta2AR agonist
COc1ccc(OC)c(NC(=O)COC(=O)Cc2ccc(Br)cc2)c1	-14	2	-3	27	11	-5
CC(C)C1Nc2c(O)cc(Cl)c([N+](=O)[O-])c2C2C=CCC21 (configuration not stated)	2	30	·	50*	·	4
CC(C)(C)OC(=O)N[C@@H](Cc1ccccc1)c1nnc(S(=O)(=O)Cc2cccc(F)c2)o1	·	·	0	69*	29	·
C[C@@H]1CN([C@H](C)CO)C(=O)CCCn2cc(nn2)CO[C@H]1CN(C)C(=O)Cc1ccccc1	0	-7	·	·	·	·
CC1ON=C(c2ccccn2)N(Cc2ccc(S(C)(=O)=O)cc2)C1=O (configuration not stated)	2	1	·	·	·	·
COc1cc(/C=C/c2cc(OC(C)=O)c3ccccc3n2)c(OC(C)=O)c([N+](=O)[O-])c1	15	31	-7	63*	39	8
Cc1ccc(N2CC(C(=O)Nc3ccc(S(=O)(=O)NCC4CCCO4)cc3)CC2=O)cc1C (configuration not stated)	38	4	-1	4	9	2
O=C(Nc1ccc(N2CCCC2)cc1)c1cccc(-c2cc3ccccc3oc2=O)c1	-4	-10	3	25	9	57*
O=C(N/N=C/c1cc([N+](=O)[O-])ccc1O)c1cccc2cc[nH]c12	63*	16	-5	27	8	5
COc1ccccc1-c1cc(C(=O)Nc2cc(C)n(Cc3ccc(Cl)cc3)n2)no1	52*	-6	-2	13	-8	11
CCOc1ccc(C=NNc2ccc(S(=O)(=O)Nc3ccccc3C(=O)O)cc2[N+](=O)[O-])cc1	8	24	-9	·	25	2
CCc1nc2ccc(C(=O)N3CCN(S(=O)(=O)CC)CC3)cn2c1N(CC)Cc1cccc(Br)c1	5	4	·	·	·	·
O=C(CN1CCc2ccccc2C1)Nc1ccccc1Cl	-1	1	1	10	6	0
CNC(=S)N1N=C(c2ccc(Br)cc2)CC1c1ccc(N(C)C)cc1 (configuration not stated)	94*	-8	-1	2	-17	-9
O=C1/C(=C/c2ccc([N+](=O)[O-])cc2)C=C(c2ccccc2)N1c1ccc(O)cc1	61*	38*	0	54*	6	-1
Cc1cccc2c1NC(=O)/C2=C\C(=O)c1cccs1	43*	12	0	46	12	8
C#CCNC(=O)c1cc2c(Br)ccc(Br)c2nc1N	0	-6	·	·	·	·
CCCn1nnc(NC(=S)NC(=O)Cc2ccccc2)n1	-2	26	-5	43	25	6
CCOc1cc(/C=N/NC(N)=S)cc(Br)c1OCc1ccccc1C	47*	5	-7	16	3	11
O=C1Nc2ccccc2/C1=C\C(=O)c1ccccc1	61*	16	-4	35	14	20
COc1cccc(CN(C)C(=O)c2cc(S(=O)(=O)NC3CCCCC3)ccc2C)c1OC	-7	-6	-1	6	8	0
COc1cccc(CNc2cc(CSc3ccc(Cl)cc3)nc(C)n2)c1	49*	0	-3	11	12	4
O=C(Nc1cccc(-c2ccc(F)cc2)c1)C1CCCN(Cc2cccnc2)C1 (configuration not stated)	-3	-4	-3	5	-1	-3
O=C(Oc1c(CN2CCOCC2)cc(Cl)c2cccnc12)c1ccccc1	10	19	-2	33	10	5
COc1ccc(OC)c(-c2csc(NC(=O)COC(=O)c3ccc(NC(=O)CC#N)cc3)n2)c1	8	-9	-2	8	14	42*
SMILES	EBI2 block	CXCR6 inh	APJ ag	CCR6 antagonist	APJ antagonist	Beta2AR agonist
Cn1cc(C(=O)c2ccc(Cl)cc2Cl)cc1C(=O)N/N=C(\N)COc1ccc(Cl)cc1	8	-13	3	6	-23	90*
CCc1ccc(NC2=NCC(c3ccccc3)S2)cc1 (configuration not stated)	19	-7	-3	18	4	67*
C#CCN(C[C@@H]1[C@@H](OC(=O)NCc2ccccc2F)[C@@H](OC(=O)NCc2ccccc2F)Cn2c(=O)ccc(=O)n21)S(=O)(=O)c1ccc(C)cc1	55*	-1	·	·	·	·
COc1ccc([C@@]23Oc4cc(OC)cc(OC)c4[C@]2(O)[C@H](O)[C@H](C(=O)N(C)C)[C@H]3c2ccccc2)cc1	1	0	·	0	·	13
COc1ccc(C(C)(O)c2nc(-c3cccc(O)c3)cs2)cc1 (configuration not stated)	3	-4	·	·	·	·
CC1OC(CC(=O)O)CC2=C1C(=O)c1c(O)cccc1C2=O (configuration not stated)	8	74*	·	89*	·	75*
CCCNC(=O)C1(C)CCN(C(=O)c2cccc(C#N)c2)C1 (configuration not stated)	-3	-4	·	·	·	·
COc1ccc(S(=O)(=O)N2CCN(CCOc3ccccc3Cl)CC2)cc1OC	-2	-6	-5	11	3	2
CCOC(=O)C1(C)CCN1C(=O)c1ccccc1C(F)(F)F (configuration not stated)	-2	4	·	·	·	·
COc1ccc(CNc2cc(NCCCO)c([N+](=O)[O-])c3nonc23)cc1	15	-5	-1	20	4	-33
COc1ccccc1CNC(=O)COc1cc(O)c2c(c1)OC(C)(C)CC2=O	2	8	·	·	·	·
CN(C)C(=O)CSc1cccc2cccnc12	19	55*	-7	66*	35	15
CC(=NNc1nc2ccccc2s1)c1ncccn1	57*	54*	·	40	·	-80
CN(C)CCNc1ncnc2c1ncn2[C@H]1CN(Cc2ccc(Cl)cc2)C[C@@H](CO)O1	2	-3	·	·	·	·
Nc1ncnc2c1ncn2[C@@H]1O[C@H](CNCc2ccc(-n3cccn3)cc2)[C@@H](O)[C@H]1O	3	4	9	0	-7	0
CCOc1ccccc1N=C1SC(CC(=O)Nc2ccc(OC)cc2OC)C(=O)N1CCC1=CCCCC1 (configuration not stated)	7	8	1	6	-5	67*
CCOC(=O)CSC1=Nc2ccccc2C2=NC(CC(=O)NCc3ccccc3)C(=O)N12 (configuration not stated)	-6	2	6	10	6	-10
COCCN1C(=O)COc2ccccc2C1C(=O)NC(C)(C)C (configuration not stated)	-4	-2	·	·	·	·
Cc1ccc(OCC(=O)NNC(=S)NC(=O)c2cccs2)c(C)c1	-9	37	-7	55*	10	-5
CCN1C(=O)/C(=C\C=C\c2ccccc2[N+](=O)[O-])SC1=S	17	0	4	13	-48	9
COC1=CC(=O)C=C(OC)C1=O	-10	81*	·	86*	·	53*
